Assay [1] relates to THP-1. Description: Inhibition of TET in human THP-1 cells assessed as reduction in 5hmc/5mc level at 25 uM incubated for 12 hrs by dot blot analysis relative to control. It counts as cell-based. The method in brief:
(§1)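 THP1 cells at 0.3x10^6/mL exposed 12 h to ester prodrugs (25, 50, 100 µM) with 100 µM sodium ascorbate. Genomic DNA denatured in NaOH/EDTA at 95 °C, two-fold serial dilutions dot-blotted, probed with anti-5hmC and anti-5mC antibodies, and loading checked by methylene blue. Inhibition taken from the 5hmC/5mC ratio; means of at least three experiments, below 5% reported not detected.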

The subject of assay [2] is THP-1. Description: Inhibition of TET in human THP-1 cells assessed as reduction in 5hmc/5mc level at 50 uM incubated for 12 hrs by dot blot analysis relative to control. Format: cell-based. The method in brief: as §1
Assay [3] has as its system THP-1. Description: Inhibition of TET in human THP-1 cells assessed as reduction in 5hmc/5mc level at 100 uM incubated for 12 hrs by dot blot analysis relative to control. It counts as cell-based. An outline of the steps: as §1
The target of assay [4] is T1, Methylcytosine dioxygenase TET2 (Homo sapiens, UniProt Q6N021). Description: Inhibition of recombinant human GST-tagged TET2 (1099 to 1936 residues) expressed in Escherichia coli BL21 (DE3)pLysS assessed as reduction in 5hmc level incubated for 2 hrs by ELISA.
For assay [5], the target named is T1, Methylcytosine dioxygenase TET2. Description: Potency index, ratio of IC50 of NOG to IC50 of compound for inhibition of recombinant human GST-tagged TET2 (1099 to 1936 residues) expressed in Escherichia coli BL21 (DE3)pLysS assessed as reduction in 5hmc level incubated for 2 hrs by ELISA.
Assay [6] has as its target T2, Methylcytosine dioxygenase TET1 (Homo sapiens, UniProt Q8NFU7). Description: Inhibition of TET1 (unknown origin).
Assay [7] addresses T3, Methylcytosine dioxygenase TET3 (Homo sapiens, UniProt O43151). Description: Inhibition of TET3 (unknown origin).
The nature of assay [8]: Inhibition of TET (unknown origin). Details: species or system Homo sapiens.
The target of assay [9] is T2, Methylcytosine dioxygenase TET1. Briefly: Inhibition of recombinant human N-terminal Flag-tagged TET1 (1418 to 2136 residues) expressed in Baculovirus infected Sf9 cells assessed as reduction in 5hmc level incubated for 2 hrs by ELISA.
The target of assay [10] is T3, Methylcytosine dioxygenase TET3. Briefly: Inhibition of recombinant human N-terminal Flag-tagged C-terminal His-tagged TET3 (824 to 1795 residues) expressed in Baculovirus infected Sf9 cells assessed as reduction in 5hmc level incubated for 2 hrs by ELISA.
Assay [11] deals with T1, Methylcytosine dioxygenase TET2. Briefly: Binding affinity to human recombinant TET2 (1099 to 1936) catalytic domain assessed as dissociation constant by micro-scale thermophoresis analysis.
Assay [12] shares this target. Description: Reversible inhibition of recombinant human GST-tagged TET2 (1099 to 1936 residues) expressed in Escherichia coli BL21 (DE3)pLysS assessed as restoration of enzyme activity in presence of alpha-KG at 20 uM incubated for 2 hrs by ELISA. An outline of the steps: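 TET2 catalytic domain (100 nM) preincubated with 12.5 µM inhibitor, then α-KG added at increasing concentrations. Anti-5hmC/HRP detection, TMB read at 450 nm; activity expressed relative.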

Assay [13] concerns the target T2, Methylcytosine dioxygenase TET1. Briefly: Inhibition of TET1 (unknown origin) at 10 mM in presence of alpha-KG relative to control.
The target is the same in assay [14]. Briefly: Inhibition of TET1 (unknown origin) at 50 mM in presence of alpha-KG relative to control.
The target of assay [15] is T1, Methylcytosine dioxygenase TET2. The conditions noted are these: dose 10.0 mM.
Assay [16] has the same target. Particulars: dose 50.0 mM.

Experimental findings from ChEMBL document CHEMBL4819102, “SAR insights into TET2 catalytic domain inhibition: Synthesis of 2-Hydroxy-4-Methylene-pentanedicarboxylates” (Bioorg Med Chem, 2021) are described below.

The source made the active and inactive calls. The calls are words filed in the database; no cut-off is given here. Where only a bound is given, the exact number is not on record here.

T2 sequence (Q8NFU7 whole entry): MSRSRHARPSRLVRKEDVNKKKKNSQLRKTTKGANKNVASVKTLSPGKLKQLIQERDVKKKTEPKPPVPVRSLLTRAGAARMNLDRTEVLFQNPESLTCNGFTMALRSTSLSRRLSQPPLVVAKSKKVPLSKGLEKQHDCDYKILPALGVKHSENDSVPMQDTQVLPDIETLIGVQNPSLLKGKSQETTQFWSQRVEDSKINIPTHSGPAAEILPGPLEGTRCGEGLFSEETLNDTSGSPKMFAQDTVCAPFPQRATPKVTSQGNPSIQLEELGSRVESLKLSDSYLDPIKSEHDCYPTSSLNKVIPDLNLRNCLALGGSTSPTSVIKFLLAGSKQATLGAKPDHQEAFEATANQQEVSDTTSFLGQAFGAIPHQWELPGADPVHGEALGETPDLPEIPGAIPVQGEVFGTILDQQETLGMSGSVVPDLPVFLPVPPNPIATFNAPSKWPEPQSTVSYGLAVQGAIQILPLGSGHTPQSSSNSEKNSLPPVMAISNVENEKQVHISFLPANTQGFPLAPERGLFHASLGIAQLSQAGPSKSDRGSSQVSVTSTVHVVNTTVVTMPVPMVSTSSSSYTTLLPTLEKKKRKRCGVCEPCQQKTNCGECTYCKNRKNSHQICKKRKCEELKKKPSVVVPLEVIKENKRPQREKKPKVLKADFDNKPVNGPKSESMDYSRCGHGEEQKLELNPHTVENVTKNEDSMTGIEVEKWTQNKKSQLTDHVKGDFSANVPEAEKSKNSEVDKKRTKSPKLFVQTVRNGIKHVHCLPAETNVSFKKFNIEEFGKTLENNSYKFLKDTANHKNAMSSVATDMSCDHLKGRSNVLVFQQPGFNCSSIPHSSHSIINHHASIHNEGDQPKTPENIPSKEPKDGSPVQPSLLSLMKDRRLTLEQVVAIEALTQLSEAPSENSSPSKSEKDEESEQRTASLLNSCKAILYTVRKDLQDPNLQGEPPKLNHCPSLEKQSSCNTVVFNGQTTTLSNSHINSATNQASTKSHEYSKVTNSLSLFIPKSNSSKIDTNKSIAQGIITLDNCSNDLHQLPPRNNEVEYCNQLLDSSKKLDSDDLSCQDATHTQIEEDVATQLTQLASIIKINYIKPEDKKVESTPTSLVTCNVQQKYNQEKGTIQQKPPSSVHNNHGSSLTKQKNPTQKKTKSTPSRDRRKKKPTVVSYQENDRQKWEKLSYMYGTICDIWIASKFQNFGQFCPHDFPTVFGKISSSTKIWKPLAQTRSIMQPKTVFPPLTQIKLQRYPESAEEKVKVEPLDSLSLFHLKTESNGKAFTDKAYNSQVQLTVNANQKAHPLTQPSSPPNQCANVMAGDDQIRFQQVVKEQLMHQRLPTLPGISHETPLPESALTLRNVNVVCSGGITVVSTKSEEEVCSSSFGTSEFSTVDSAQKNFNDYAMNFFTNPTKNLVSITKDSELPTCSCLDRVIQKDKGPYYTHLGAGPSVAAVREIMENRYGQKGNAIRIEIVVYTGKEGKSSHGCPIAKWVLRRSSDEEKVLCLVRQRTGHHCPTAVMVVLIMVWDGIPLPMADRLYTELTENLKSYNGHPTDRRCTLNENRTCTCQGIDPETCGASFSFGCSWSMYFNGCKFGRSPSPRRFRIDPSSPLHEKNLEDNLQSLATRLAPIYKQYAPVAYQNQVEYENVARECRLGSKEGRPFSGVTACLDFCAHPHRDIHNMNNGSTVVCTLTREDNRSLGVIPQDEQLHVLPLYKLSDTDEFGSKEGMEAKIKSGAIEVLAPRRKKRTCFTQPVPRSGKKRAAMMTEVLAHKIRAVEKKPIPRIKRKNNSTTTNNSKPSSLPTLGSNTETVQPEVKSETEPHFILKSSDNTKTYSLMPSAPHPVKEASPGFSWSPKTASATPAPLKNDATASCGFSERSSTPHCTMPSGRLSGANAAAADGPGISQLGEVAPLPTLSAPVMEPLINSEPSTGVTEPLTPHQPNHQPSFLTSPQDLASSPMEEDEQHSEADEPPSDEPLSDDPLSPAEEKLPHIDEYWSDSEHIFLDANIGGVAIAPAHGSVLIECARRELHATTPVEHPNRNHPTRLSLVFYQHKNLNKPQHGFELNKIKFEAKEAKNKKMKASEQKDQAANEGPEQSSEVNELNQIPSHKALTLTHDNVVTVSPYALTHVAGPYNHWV

For `C=C(CC(Cl)C(=O)OC)C(=O)OC` (centres undefined), the results for the inhibition in the assay with THP-1 [1], in the assay with THP-1 [2] and in the assay with THP-1 [3] were 40%, 54% and 66%, respectively.
For `C=C(CC(C)(O)C(=O)OCC)C(=O)OCC` (racemic), in that order: 54%, 71% and 80%.
For `C=C(C[C@@H](O)C(=O)O)C(=O)O`, the IC50 in assay [4] was found to be 11 µM. In addition, the Ratio IC50 in [5] stood at 2.
For `COC(=O)/C=C/C(=O)OC`, the results for the inhibition in the assay on THP-1 [1], in the assay with THP-1 [2] and with THP-1 [3] were under 5%, 21% and 33%, respectively.
With `O=C(C[C@@H](O)CCc1ccc(O)c(O)c1)O[C@@H]1Cc2c(O)cc(O)cc2C[C@@H]1c1ccc(O)c(O)c1`, the concentration for half-maximal inhibition (IC50) in assay [6] was 3.48 µM; in assay [7], 2.31 µM.
On to `CCC(CC(=O)C(=O)OC)C(=O)OC` (centres undefined), for which the inhibition in the assay on THP-1 [1], in the assay with THP-1 [2] and with THP-1 [3] was under 5% in each case.
In the case of `C=C(C[C@H](O)C(=O)O)C(=O)O`, the IC50 in [4] amounted to 10.5 µM. The Ratio IC50 in assay [5] was 2.
In assay [8], `O=C(O)CCC(=O)O` [SUCCINIC ACID] had an IC50 of 2800 µM.
On to `C=C(NC(C)=O)C(=O)OC`, for which the inhibition with THP-1 [1], in the assay on THP-1 [2] and with THP-1 [3] was under 5% each time.
For the compound `COC(=O)C(=O)CC(C)C(=O)OC` (centres undefined), the inhibition in the assay with THP-1 [1], in the assay on THP-1 [2] and in the assay on THP-1 [3] was under 5% throughout.
With `O=C(O)/C=C/C(=O)C(=O)O`, the IC50 in [4] came to 107 µM.
For the compound `CCOC(=O)C(O)CC1(C(=O)OCC)CC1` (racemic), the inhibition with THP-1 [1], in the assay on THP-1 [2] and in the assay with THP-1 [3] was under 5% throughout.
As for `C=C(CC(O)(CC)C(=O)OCC)C(=O)OCC` (racemic), the inhibition in the assay with THP-1 [1] was found to be 29%; with THP-1 [2], 45%; in the assay on THP-1 [3], 48%.
In the case of `CCOC(=O)C(C)CC(O)C(=O)OCC` (racemic), the inhibition is under 5% in the assay with THP-1 [1], 14% in the assay with THP-1 [2] and 41% in the assay with THP-1 [3].
For the compound `COC(=O)/C=C/C(=O)C(=O)OC`, the inhibition in the assay on THP-1 [1] turned out to be 7%; with THP-1 [2], 17%; in the assay with THP-1 [3], 34%.
Turning to `O=C(O)/C=C/C(=O)O` [FUMARIC ACID], it took 2400 µM to reach half-maximal inhibition in assay [8] (IC50).
With `COC(=O)CNC(=O)C(=O)OC`, the inhibition stood at 56% with THP-1 [1], 62% in the assay with THP-1 [2] and 64% in the assay with THP-1 [3].
For `C=C(CC(O)(C(=O)OCC)C(F)(F)F)C(=O)OCC` (racemic), the inhibition in the assay with THP-1 [1] was determined as 49%; in the assay with THP-1 [2], 67%; with THP-1 [3], 79%.
As to `C=C(CC(F)(F)C(=O)OCC)C(=O)OCC`, the inhibition with THP-1 [1] was found to be 12%; with THP-1 [2] it was 20%; with THP-1 [3], 29%.
For the compound `C=C(CC(F)C(=O)OCC)C(=O)OCC` (racemic), the inhibition with THP-1 [1] was 9%; in the assay on THP-1 [2], 11%; in the assay with THP-1 [3], 41%.
In the case of `C=C(CC(O)C(=O)O)C(=O)O` (centres undefined), in assay [5], the Ratio IC50 was determined as 2. Besides, the half-maximal inhibitory concentration (IC50) in [9] was 1.5 µM; in [10] it was 8.8 µM. The dissociation constant (Kd) in assay [11] turned out to be 0.3 µM. The inhibition result in assay [12] was “Active”.
For `CC(C)CC(NC(=O)C(=O)O)C(=O)O` (centres undefined), the IC50 in [8] turned out to be 18.1 µM.
Take `C=C(CC(=O)C(=O)OCC)C(=O)OCC`: the inhibition is under 5% in the assay with THP-1 [1], 27% in the assay with THP-1 [2] and 44% in the assay with THP-1 [3].
In [8], `O=C(O)CC[C@@H](O)C(=O)O` registered an IC50 of 6400 µM. For the same compound, the inhibition worked out at 28% in [13], 47% in [14], 33% in [15] and 83% in assay [16].
On to `CCOC(=O)C(=O)CC1(C(=O)OCC)CC1`, for which the inhibition in the assay on THP-1 [1] was 19%; in the assay on THP-1 [2] it was 29%; in the assay on THP-1 [3] it was 33%.
As to `COC(=O)CCC(=O)C(=O)OC`, the inhibition in the assay with THP-1 [1], in the assay with THP-1 [2] and with THP-1 [3] was under 5% each time.
For the compound `C=C(CC(O)C(=O)OCC)C(=O)OCC` (racemic), the inhibition in the assay with THP-1 [1] was found to be 55%; with THP-1 [2], 68%; in the assay on THP-1 [3] it was 73%.
`O=C(O)CNC(=O)C(=O)O` [N-OXALYLGLYCINE] had a concentration for half-maximal inhibition (IC50) in [8] of 80 µM.
Turning to `CCOC(=O)C(C)CC(F)(F)C(=O)OCC` (centres undefined), the results for the inhibition in the assay on THP-1 [1], in the assay with THP-1 [2] and in the assay on THP-1 [3] were 14%, 9% and 22%, respectively.
Consider `C=C(CC(O)(C(=O)OCC)C(C)C)C(=O)OCC` (racemic), for which the inhibition stood at 17% in the assay with THP-1 [1], 37% in the assay with THP-1 [2] and 43% in the assay on THP-1 [3].
As to `C=C(CCC(=O)OC)C(=O)OC`, the inhibition with THP-1 [1] is under 5%; in the assay on THP-1 [2], 7%; in the assay on THP-1 [3] it was 22%.
On the same counts, the results for `COC(=O)CCC(O)C(=O)OC` (centres undefined) are 9%, 18% and 29%.
Consider `COC(=O)CCC(=O)OC`, for which the inhibition is under 5% in the assay on THP-1 [1], 7% in the assay with THP-1 [2] and 15% with THP-1 [3].
Regarding `C=C(CC(C)O)C(=O)OCC` (racemic), the inhibition worked out at 15% in the assay with THP-1 [1], 27% in the assay with THP-1 [2] and 47% with THP-1 [3].
`O=C(O)CC[C@H](O)C(=O)O`: in assay [8], the IC50 was found to be 3600 µM.
